Results from article PMC4363178 (Biochemical and biophysical research communications, 2015).
Peptide text beside a SMILES is read from it.

Legend:
[1] = target: T1, PDZ1 of mouse ZO2 (M-ZO2PDZ1) (Mus musculus, UniProt Q9Z0U1); assay: NMR titration; type: binding; conditions: for Decrease of chemical shift change of R87 relative to wild-type Cln1-C: same concentration of wild-type Cln1-C, stated jointly for the two mutants
T1 sequence (Q9Z0U1 1-102): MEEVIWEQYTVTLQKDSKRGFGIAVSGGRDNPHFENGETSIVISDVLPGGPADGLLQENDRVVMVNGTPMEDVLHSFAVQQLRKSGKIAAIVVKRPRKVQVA
In short: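 His-tag-cleaved mouse ZO2 PDZ1 from E. coli BL21(DE3), 15N-labelled in M9 medium, at 0.1 mM in pH 5.2 buffer (50mM phosphate, 50mM NaCl, 0.2mM EDTA). Unmodified peptides (>95% pure; 50 mM stock) were added stepwise up to 12:1 peptide:protein, with ≤10% total dilution. A 1H-15N HSQC was recorded at each point at 600 MHz and 298K. Composite shift = {[δHN]^2 + [0.17 δN]^2}^1/2.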

[2] = target: PDZ1 domain of mouse ZO2 (M-ZO2PDZ1) (mouse) (UniProt Q9Z0U1); assay: NMR titration
Chain of PDZ1 domain of mouse ZO2 (M-ZO2PDZ1) (mouse) (Q9Z0U1 1-104): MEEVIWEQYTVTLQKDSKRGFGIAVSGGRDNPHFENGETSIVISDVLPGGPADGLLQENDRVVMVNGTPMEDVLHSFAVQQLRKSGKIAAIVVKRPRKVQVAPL

In the case of PSSGKDVY [Cln1-C-VY], the “Decrease of chemical shift change of R87 relative to wild-type Cln1-C” value [1] is reported as 22 fold.
With CC[C@H](C)[C@H](N)C(=O)N[C@@H](CC(C)C)C(=O)N[C@@H](CCCNC(=N)N)C(=O)N[C@@H](CCCCN)C(=O)N[C@@H](CCCNC(=N)N)C(=O)N[C@@H](CCC(=O)O)C(=O)N[C@@H](Cc1ccc(O)cc1)C(=O)N[C@H](C(=O)O)C(C)C [PMP22-YV] (H-ILRKREYV-OH) the Kd [1] was 150 ± 50 µM.
“mutant PMP22 C-terminal peptide PMP22-M1 (ILRKREYV)” was tested, and the Kd [2] was 150 µM.
Work on C[C@H](NC(=O)[C@H](Cc1ccc(O)cc1)NC(=O)[C@H](CC(=O)O)NC(=O)[C@H](CCCCN)NC(=O)CNC(=O)[C@H](CO)NC(=O)[C@H](CO)NC(=O)[C@@H]1CCCN1)C(=O)O [Cln1-C-YA] (H-PSSGKDYA-OH) yielded a Kd [1] of 500 ± 250 µM.
In the case of PSSGKDAA [Cln1-C-AA], the “Decrease of chemical shift change of R87 relative to wild-type Cln1-C” value [1] is reported as 22 fold.
